Screening data deposited in PubChem by Broad Institute.
An excerpt weighted towards active compounds, which were near 2.2% of everything screened.
PvdQ acylase: P. aeruginosa PvdQ acylase inhibitors, primary screen, biochemical, fluorescence, plate reader and imaging, single point; hit rate 0.063% among 340,000; inhibition, % at 10 µM; PvdQ acylase [Pseudomonas aeruginosa LESB58]; AID 488965, 2010; purified PvdQ acylase; in the data active = inhibition above about 30%, passing the limit was not always enough; inconclusive = no clear call, values can overlap the other calls;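 note: 0% = vehicle neutral wells and 100% = reference inhibitor wells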
PDI inh: inhibitors of human PDI, primary screen, biochemical, turbidity, single point, plate reader; Protein disulfide-isomerase (Homo sapiens), P07237; PDI insulin aggregation turbidity, A650, 90 min; inhibition, % at 10 µM; hit rate 0.052% among 350,000; AID 588391, 2011;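 active = mean inhibition across replicates of 30% or more, whatever share of single replicates reach that level; inconclusive = mean inhibition below 30% while every single replicate reaches 30%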
Target sequence (P07237 whole entry, looked up): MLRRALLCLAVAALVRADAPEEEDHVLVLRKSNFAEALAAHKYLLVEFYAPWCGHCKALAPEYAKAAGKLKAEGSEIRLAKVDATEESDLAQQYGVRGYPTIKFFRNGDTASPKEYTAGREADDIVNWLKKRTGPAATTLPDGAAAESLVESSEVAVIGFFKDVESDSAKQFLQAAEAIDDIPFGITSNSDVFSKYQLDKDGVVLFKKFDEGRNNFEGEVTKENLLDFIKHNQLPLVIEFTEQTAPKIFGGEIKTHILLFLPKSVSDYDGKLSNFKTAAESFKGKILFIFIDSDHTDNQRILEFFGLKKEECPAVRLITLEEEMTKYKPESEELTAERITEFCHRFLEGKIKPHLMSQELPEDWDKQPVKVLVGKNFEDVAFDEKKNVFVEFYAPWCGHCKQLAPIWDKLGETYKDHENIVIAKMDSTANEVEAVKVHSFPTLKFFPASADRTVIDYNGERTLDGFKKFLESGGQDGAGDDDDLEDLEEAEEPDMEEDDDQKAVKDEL
Env fusion inh: inhibitors of HIV-1 Env-driven cell-cell fusion, primary screen, HeLa-JRFL effector, CEM21 target cells, luciferase; inhibition, % at 12.3 µM; hit rate 1.1% among 360,000;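 active = mean replicate inhibition score of at least 50 and every replicate individually at or above 50; inconclusive = only one of the two criteria met; inactive = mean below 50 and not all replicates reaching 50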;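 note: 0% = plate neutral controls and 100% = maraviroc near 300 nM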
rRNA inh HTS: reduced GFP signal of wild-type E. coli, primary screen, bacterial rRNA inhibitor project, GFP/RFP fluorescence, OD600, single point. E. coli WT GFP vs humanized-ribosome RFP mutants, 24 h; hits give low values; DMSO median 0, no signal -100. GFP signal change (wild-type ribosome), % (test concentration not listed). hit rate 1.6% among 350,000. AID 720706, 2013;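 active = significant combined selectivity score with lowered wild-type GFP, culture density cut under 30%, mutant RFP and density less affected; inactive = any of these conditions unmet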
FN deposit inh: inhibitors of fibronectin matrix deposition, primary screen, AH1F cells, Alexa488-fibronectin fluorescence, plate reader; AH1F fibroblasts, overnight; inhibition, % at 12.6 µM; hit rate 0.086% among 350,000; AID 743247, 2014;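 active = mean inhibition across replicates of 30% or more, regardless of how many single replicates reach that level; inconclusive = mean under 30% yet at least half of replicates reach 30%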;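 note: positive control wells lacked labelled fibronectin entirely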
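test system = AH1F fibroblasts assembling fluorescent fibronectin matrix | quantity = 10000 AH1F cells per well | buffer or medium = DMEM plus 2% serum, read in PBS | doses = single dose, pinned | incubation = 1 h cell attachment, overnight exposure to compound and label | detection = fluorescence at 485 nm excitation, 525 nm emission | read-out basis = inhibition from reduced deposited-fibronectin fluorescence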
ERp5 block: inhibitors of ERp5-driven insulin aggregation, primary screen, biochemical, turbidity, absorbance 650 nm, single point; 90 min; hit rate 0.05% among 350,000; Protein disulfide-isomerase A6 (Homo sapiens), Q15084; inhibition, % at 9.99 µM;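 active = mean replicate inhibition above about 25%, with every replicate also reaching it, limit read from the data, passing the limit was not always enough; inconclusive = only one of those two criteria met; inactive = neither criterion met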
* = called active by the depositor; ? = inconclusive; / = no result shown; ! = a repeat was not active; [ ] = dose if it differs, or a comment.

SMILES	PvdQ acylase	PDI inh	Env fusion inh	rRNA inh HTS	FN deposit inh	ERp5 block
C[C@@H]1CN([C@@H](C)CO)C(=O)c2cc(NC(=O)Nc3ccc4c(c3)OCO4)ccc2O[C@H]1CN(C)C(=O)NC1CCCCC1	/	/	-5.4[16.7 µM]	-3.4	/	-0.8
Cc1ccc(SC2=C[C@@]3(O)CC[C@@H](O)[C@@](Sc4ccc(C)cc4)(C2=O)[C@H]3O)cc1	/	/	-8.0	-25.2*	-3.0	2.9
CNc1cc(-c2ccc(OC)c(OC)c2)ncn1	/	-2.4	-86.8	-0.4	0.6	2.0
COc1ccc2[nH]c3c(c2c1)CCN1C(=O)C(CC(=O)NCCCN(C)C)C[C@H](C(=O)N2CCCCC2)[C@@]31CCc1ccccc1 (some centres not stated)	-1.8	-2.5	-21.6	-10.0	37.1*	-0.6
Cn1c(CN2CCCCC2)nc2cc(NC(=O)c3cccc(Br)c3)ccc21	0.1	-5.2	67.1*	/	/	/
COC(=O)N(C)C[C@@H]1OCc2ccccc2-c2c(n(C)c3ccccc23)C(=O)N([C@H](C)CO)C[C@@H]1C	/	5.5	66.3*!	10.1	-13.0	-0.2
C[C@@H]1CN([C@H](C)CO)C(=O)c2cc(NC(=O)Cc3ccccc3)ccc2O[C@@H](C)CCCCO[C@@H]1CN(C)Cc1ccc(C(F)(F)F)cc1	/	/	65.1*[16.7 µM]	1.9	/	/
COc1ccc(CCC(C)NCc2ccc(Cl)c(Cl)c2)cc1 (configuration not stated)	-6.9	3.2	81.1*	-54.2	10.1	2.2
O=C(O)c1ccccc1C(=O)N1CCN(Cc2ccc3c(c2)OCO3)CC1	-1.8	-11.1	-14.5	5.8	0.4	0.1
Nc1nc(=O)n(C2OC(CO)C(O)C2O)cc1F (configuration not stated)	/	/	62.4*	5.5	/	0.0
CC(C)NC(=O)Nc1cccc2c1O[C@@H](CN(C)Cc1ccc3c(c1)OCO3)[C@@H](C)CN([C@@H](C)CO)C2=O	/	/	/	3.5	5.9	2.0
CCC1(O)C(=O)OCc2c1cc1n(c2=O)Cc2cc3c(N)cccc3nc2-1 (configuration not stated)	-10.4	-2.4	67.9*	3.3	-17.6	0.9
C[C@H](O)C#Cc1ccc2c(c1)O[C@@H](CN(C)C(=O)C1CCCCC1)[C@H](C)CN([C@H](C)CO)S2(=O)=O	/	/	-19.8[16.7 µM]	-4.8	/	-7.6
CCN1C(=O)[C@@H]2[C@@H](c3ccc(-c4ccc(Cl)c(Cl)c4)cc3)N3CCCC[C@@]3(C(=O)OC)[C@@H]2C1=O	-3.2	-3.6	63.3*	12.7	-14.8	9.5
C=CCNC(=O)N1c2ccccc2Sc2ccccc21	-18.4	-5.6	0.0	-23.9*	-1.3	0.1
Cc1cccc(OCC(=O)NCC(=O)N/N=C/c2ccc(O)cc2O)c1	-3.1	-1.7	10.6	-30.2*	7.7	-2.2
O=C(NCCc1ccc(C(F)(F)F)cc1)C1CCC(=O)N(CCCc2ccccc2)C1 (configuration not stated)	-11.4	2.8	13.9	-45.7*	5.4	1.4
c1cnc2c(-c3cccc4nccn34)cccc2c1	/	-9.9	-13.3	0.5	/	1.4
COc1ccccc1C(=O)NNC(=O)c1ccc2ccccc2c1O	/	-3.4	5.5	-16.1	7.8	-2.6
Cc1ccnc(SCc2cn3c(C)cccc3n2)n1	-11.3	5.5	-7.3	-9.7	/	2.4
C[C@@H]1CN(C)C(=O)c2cccc(N)c2O[C@@H]1CN(C)C(=O)OC(C)(C)C	/	/	/	0.9	-12.8	/
CCN(CC)S(=O)(=O)c1cccc(C(=O)Nc2ccc(C#N)cc2)c1	7.0	1.1	57.1*	/	/	/
Cc1c(C(=O)Cc2ccccc2)n(C)c2ccccc12	-2.7	11.0	14.0	-26.2*	-7.0	0.8
O=C(CN1N=C(C(F)(F)F)CC1(O)c1ccc([N+](=O)[O-])cc1)c1ccccc1 (configuration not stated)	-11.0	-4.8	-167.2	/	-18.4	/
Cc1ccc(C(=O)OCC(=O)N2c3ccccc3NC(=O)C2(C)C)cc1S(=O)(=O)N1CCCCC1	-10.0	-1.0	59.1*	-3.6	-17.7	4.3
SMILES	PvdQ acylase	PDI inh	Env fusion inh	rRNA inh HTS	FN deposit inh	ERp5 block
COc1ccccc1C#Cc1ccc2c(c1)[C@H]1[C@H](CCN1S(=O)(=O)c1ccc(C)cc1)[C@H](CO)N2C	/	/	/	0.8	2.8	/
CCCCCCCCN1C(=O)[C@H](CC(=O)NCc2cccc3ccccc23)C[C@@]2(C(=O)OC)CC(C)(C)CC=C12	/	/	57.8*	/	2.4	-3.6
O=C(NCCc1ccc(Cl)cc1Cl)c1ccc2nc[nH]c2c1	-12.2	-5.9	-9.7	-8.1	-0.1	21.1
C/C=C/c1ccc2c(c1)O[C@@H](CN(C)S(C)(=O)=O)[C@H](C)CN([C@H](C)CO)S2(=O)=O	/	/	5.0[16.7 µM]	-3.5	-17.3	88.3*
c1ccc2c(N3CCCCC3)ncnc2c1	-8.1	-3.5	69.9*	/	8.3	/
COc1ccc(-c2csc(N(CC3CCCO3)C(=O)c3ccc(C)cc3)n2)cc1 (configuration not stated)	-3.3	-1.1	48.6*	/	-5.4	/
COc1ccccc1-n1c(C)nnc1SCC(=O)Nc1cc(C)cc(C)c1	-4.2	-3.4	55.6*	/	-0.3	/
Cc1cc(O)c(C(C)C)cc1N=Nc1ccccc1C(=O)O	5.6	-1.3	6.6	13.2	8.5	-0.9
CN1CC(c2ccc(Cl)c(Cl)c2)[C@@]2(COc3ccccc3C2=O)[C@@]12C(=O)Nc1ccccc12 (some centres not stated)	-3.8	-3.0	103.1*	/	1.2	/
CCCC(=O)Nc1ccc2c(c1)C(=O)N(C)C[C@H](OC)[C@@H](C)CN(Cc1ccccc1F)[C@@H](C)CO2	/	/	/	-8.3	1.8	0.1
COc1ccccc1C(=O)Nc1cccc(NC(=O)c2ccccc2C)c1	-9.3	3.8	-2.0	-34.5*	-4.3	2.1
O=C1/C(=C/c2ccc(O)c(O)c2)SC(=S)N1Nc1ccccc1	-9.5	7.4	/	/	/	/
CCOc1ccc2nc(NC(=O)CSc3ccc(Cl)cc3)sc2c1	2.1	3.2	-22.1	/	-12.5	/
CCCNC(=O)Nc1ccc2c(c1)C(=O)N(C)C[C@@H](OC)[C@@H](C)CN(Cc1ccc(-c3ccccn3)cc1)[C@H](C)CO2	/	/	-5.4[16.7 µM]	0.8	9.2	-6.0
Cc1ccccc1NC(=S)N(Cc1ccco1)C(C)c1cccs1 (configuration not stated)	-6.0	10.8	?	-13.0	1.7	0.2
CCOC(=O)C1=C(c2ccccc2)OC(N)=C(C#N)C1c1cccs1 (configuration not stated)	-1.7	-2.8	-14.9	/	2.6	/
NNc1nc2sc3c(c2c(=O)n1Cc1ccccc1)CCC3	-2.2	6.1	18.3	-33.5*	-11.4	-5.7
COc1ccc(/C=N/OCC(=O)Nc2cc(C)on2)cc1OC	-19.2	-15.6	-9.6	3.8	-1.0	7.1
C[C@@H]1CN([C@H](C)CO)S(=O)(=O)c2ccc(/C=C/c3ccccc3)cc2O[C@@H]1CN(C)C(=O)c1cccnc1	/	/	25.9[16.7 µM]	-5.4	1.5	9.4
N/C(=N\OC(=O)CC(c1ccccc1)c1ccccc1)c1cccnc1	-3.0	-0.9	-33.4	-19.5*	-26.3	2.1
Cc1nc2ccccc2c2oc(C(=O)NCc3ccc4c(c3)OCO4)cc12	2.7	/	88.3*	-7.3	0.7	1.9
